Measurements from ChEMBL document CHEMBL1125769 (J Med Chem, 1991).
Numbered stars: 1 amine (or outer) side, 2 acyl side, 3 side chain; on linkers, the order of the positions; unused ones are H or OH. Square brackets hold non-standard residues; d marks the D form. Peptide text beside a SMILES is read from it. X2 = O=C([C@H]1C[S+]([O-])CN1[*:1])[*:2]; Thz(5,5-Me2) = CC1(C)SCN[C@@H]1C(=O)O; Pen = CC(C)(S)[C@H](N)C(=O)O; NMeA = CN[C@@H](C)C(=O)O; Ac5c = NC1(C(=O)O)CCCC1; Aib = CC(C)(N)C(=O)O; Sar = CNCC(=O)O

Experiments:
[1] = target: T1, Angiotensin II receptor (Rattus norvegicus, UniProt P29089+P25095+P35351); assay: In vitro antagonist activity (ANG II like) expressed as percent activity relative to ANG II in rabbit aorta strip assay.; type: functional, tissue-based
T1 sequence (P29089 whole entry): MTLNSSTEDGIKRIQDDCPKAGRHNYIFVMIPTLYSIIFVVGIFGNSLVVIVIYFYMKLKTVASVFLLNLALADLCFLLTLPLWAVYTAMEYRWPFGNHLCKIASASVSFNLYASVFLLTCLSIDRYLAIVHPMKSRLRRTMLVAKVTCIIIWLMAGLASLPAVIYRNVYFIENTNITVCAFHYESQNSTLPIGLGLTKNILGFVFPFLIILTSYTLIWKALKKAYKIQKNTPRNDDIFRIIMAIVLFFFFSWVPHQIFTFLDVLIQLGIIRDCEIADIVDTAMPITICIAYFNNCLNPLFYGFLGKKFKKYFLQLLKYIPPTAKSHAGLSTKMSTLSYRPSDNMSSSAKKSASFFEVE
T1 sequence (P25095 whole entry): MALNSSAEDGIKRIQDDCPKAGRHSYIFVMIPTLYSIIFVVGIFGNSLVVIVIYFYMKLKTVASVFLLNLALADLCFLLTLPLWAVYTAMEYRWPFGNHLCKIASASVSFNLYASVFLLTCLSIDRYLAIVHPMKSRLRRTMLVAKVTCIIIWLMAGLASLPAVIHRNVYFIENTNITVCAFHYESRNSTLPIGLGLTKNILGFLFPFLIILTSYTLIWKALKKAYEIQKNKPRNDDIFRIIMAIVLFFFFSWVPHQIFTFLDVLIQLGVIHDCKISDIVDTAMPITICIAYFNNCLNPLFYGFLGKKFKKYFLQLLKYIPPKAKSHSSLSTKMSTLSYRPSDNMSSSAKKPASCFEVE
T1 sequence (P35351 whole entry): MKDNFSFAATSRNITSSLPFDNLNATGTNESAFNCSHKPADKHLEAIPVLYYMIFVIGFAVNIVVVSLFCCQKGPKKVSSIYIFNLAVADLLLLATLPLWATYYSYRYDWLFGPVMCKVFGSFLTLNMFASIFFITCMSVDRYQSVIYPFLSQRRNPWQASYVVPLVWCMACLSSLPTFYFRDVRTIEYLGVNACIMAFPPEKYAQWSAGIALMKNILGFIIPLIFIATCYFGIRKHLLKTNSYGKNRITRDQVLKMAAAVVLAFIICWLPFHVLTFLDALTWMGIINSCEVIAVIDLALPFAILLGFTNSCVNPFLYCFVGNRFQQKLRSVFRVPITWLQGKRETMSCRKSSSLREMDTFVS

[2] = target: T2, Angiotensin II receptor (Rattus norvegicus) (UniProt P29089+P25095+P35351); assay: In vivo antagonist activity (ANG II like) expressed by blood pressure increase (mHg) produced by […] iv injection of compound in rats; type: functional, organism-based
In short: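 Rat blood pressure assay after Regoli et al.; residual ANG II-like activity read as mmHg rise in blood pressure following a one microgram intravenous bolus of compound; n = 5.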

[3] = target: T2, Angiotensin II receptor (Rattus norvegicus); assay: In vitro agonist activity relative to angiotensin II measured in rabbit aorta strip assay.; type: functional, tissue-based

Compound	pA2 [1]	Activity [3]	ID50 (ng min-1 rat-1) [2]
CNCC(=O)N[C@@H](CCCN=C(N)N)C(=O)N[C@H](C(=O)N[C@@H](Cc1ccc(O)cc1)C(=O)N1CSC(C)(C)[C@H]1C(=O)N[C@@H](Cc1c[nH]cn1)C(=O)N1CCC[C@H]1C(=O)N[C@H](Cc1ccccc1)C(=O)O)C(C)C	7.5		
CC[C@H](C)[C@H](NC(=O)[C@H](Cc1ccc(O)cc1)NC(=O)[C@@H](NC(=O)[C@H](CCCN=C(N)N)NC(=O)CNC)C(C)C)C(=O)N[C@@H](Cc1c[nH]cn1)C(=O)N1CCC[C@H]1C(=O)N[C@H](Cc1ccccc1)C(=O)O	9	0%	12.5
CC[C@H](C)[C@H](NC(=O)[C@@H]1CCCN1C(=O)[C@H](Cc1c[nH]cn1)NC(=O)[C@](C)(Cc1ccc(O)cc1)NC(=O)[C@H](Cc1ccc(O)cc1)NC(=O)[C@@H](NC(=O)[C@H](CCCN=C(N)N)NC(=O)CNC)C(C)C)C(=O)O	8.25	0%	100
CC[C@H](C)[C@H](NC(=O)[C@H](Cc1ccc(O)cc1)NC(=O)[C@@H](NC(=O)[C@H](CCCN=C(N)N)NC(=O)CNC)C(C)C)C(=O)N[C@@H](Cc1c[nH]cn1)C(=O)N1CCC[C@H]1C(=O)NC(C)(C)C(=O)O	8.7		
CC[C@H](C)[C@H](NC(=O)[C@@H]1CCCN1C(=O)[C@H](Cc1c[nH]cn1)NC(=O)[C@H](Cc1ccc(O)cc1)NC(=O)[C@H](Cc1ccc(O)cc1)NC(=O)[C@@H](NC(=O)[C@H](CCCN=C(N)N)NC(=O)CNC)C(C)C)C(=O)O	9.6		
CC[C@H](C)[C@H](NC(=O)[C@@H]1CCCN1C(=O)[C@H](Cc1c[nH]cn1)NC(=O)[C@H]([C@@H](C)CC)N(C)C(=O)[C@H](Cc1ccc(O)cc1)NC(=O)[C@@H](NC(=O)[C@H](CCCN=C(N)N)NC(=O)CNC)C(C)C)C(=O)O	7.64	0%	
CC[C@@H](C)[C@@H](NC(=O)[C@H](Cc1ccc(O)cc1)NC(=O)[C@@H](NC(=O)[C@H](CCCN=C(N)N)NC(=O)CNC)C(C)C)C(=O)N[C@@H](Cc1c[nH]cn1)C(=O)N1CCC[C@H]1C(=O)NC(C)(C)C(=O)O		0%	
CC[C@H](C)[C@@H](C(=O)N[C@@H](Cc1c[nH]cn1)C(=O)N1CCC[C@H]1C(=O)N[C@@H](Cc1ccccc1)C(=O)O)N(C)C(=O)[C@H](Cc1ccc(O)cc1)NC(=O)[C@@H](NC(=O)[C@H](CCCN=C(N)N)NC(=O)CNC)C(C)C		20%	
CC[C@H](C)[C@H](NC(=O)[C@H](Cc1ccc(O)cc1)NC(=O)[C@H](C)N(C)C(=O)[C@H](CCCN=C(N)N)NC(=O)CNC)C(=O)N[C@@H](Cc1c[nH]cn1)C(=O)N1CCC[C@H]1C(=O)N[C@@H](Cc1ccccc1)C(=O)O		120%	
CNCC(=O)N[C@@H](CCCN=C(N)N)C(=O)N[C@H](C(=O)N[C@@H](Cc1ccc(O)cc1)C(=O)N1CSC(C)(C)[C@@H]1C(=O)N[C@@H](Cc1c[nH]cn1)C(=O)N1CCC[C@H]1C(=O)N[C@H](Cc1ccccc1)C(=O)O)C(C)C		0%	1000
CC[C@H](C)[C@H](NC(=O)[C@H](Cc1ccc(O)cc1)NC(=O)[C@H](C)NC(=O)[C@H](CCCN=C(N)N)NC(=O)CNC)C(=O)N[C@@H](Cc1c[nH]cn1)C(=O)N1CCC[C@H]1C(=O)N[C@@H](Cc1ccccc1)C(=O)O (H-[Sar]RAYIHPF-OH)		38%	
CC[C@H](C)[C@H](NC(=O)[C@@H]1CCCN1C(=O)[C@H](Cc1c[nH]cn1)NC(=O)[C@@H](NC(=O)[C@H](Cc1ccc(O)cc1)NC(=O)[C@@H]1CCCN1C(=O)[C@H](CCCN=C(N)N)NC(=O)CNC)[C@@H](C)CC)C(=O)O (H-[Sar]RPYIHPI-OH)	7.17	1.5%	
CC[C@H](C)[C@H](NC(=O)[C@@H]1CCCN1C(=O)[C@H](Cc1c[nH]cn1)NC(=O)[C@H](C)NC(=O)[C@H](Cc1ccc(O)cc1)NC(=O)[C@@H](NC(=O)[C@H](CCCN=C(N)N)NC(=O)CNC)C(C)C)C(=O)O (H-[Sar]RVYAHPI-OH)	7.5	0%	50
CNCC(=O)N[C@@H](CCCN=C(N)N)C(=O)N[C@H](C(=O)N[C@@H](Cc1ccc(O)cc1)C(=O)NC1(C(=O)N[C@@H](Cc2c[nH]cn2)C(=O)N2CCC[C@H]2C(=O)N[C@@H](Cc2ccccc2)C(=O)O)CCCC1)C(C)C (H-[Sar]RVY[Ac5c]HPF-OH)		70%	
CC[C@H](C)[C@H](NC(=O)[C@@H]1CCCN1C(=O)[C@H](Cc1c[nH]cn1)NC(=O)[C@@H](NC(=O)[C@H](Cc1ccc(O)cc1)NC(=O)[C@@H](NC(=O)[C@H](CCCN=C(N)N)NC(=O)CNC)C(C)C)C(C)(C)SC)C(=O)O (H-[Sar]RVY[Pen](Me)HPI-OH)	9		
CNCC(=O)N[C@@H](CCCN=C(N)N)C(=O)N(C)[C@@H](C)C(=O)N[C@@H](Cc1ccc(O)cc1)C(=O)N1CSC(C)(C)[C@H]1C(=O)N[C@@H](Cc1c[nH]cn1)C(=O)N1CCC[C@H]1C(=O)NC(C)(C)C(=O)O (H-[Sar]R[NMeA]Y[Thz(5,5-Me2)]HP[Aib]-OH)	< 6		

More lines, main results first:

pA2 [1]	Activity [3]	Compound	ID50 (ng min-1 rat-1) [2]
9.7		CC[C@H](C)[C@H](NC(=O)[C@@H]1CSCN1C(=O)[C@H](Cc1c[nH]cn1)NC(=O)[C@@H](NC(=O)[C@H](Cc1ccc(O)cc1)NC(=O)[C@@H](NC(=O)[C@H](CCCN=C(N)N)NC(=O)CNC)C(C)C)[C@@H](C)CC)C(=O)O	
7.5		CC[C@H](C)[C@H](NC(=O)[C@H]1N(C(=O)[C@H](Cc2c[nH]cn2)NC(=O)[C@@H](NC(=O)[C@H](Cc2ccc(O)cc2)NC(=O)[C@@H](NC(=O)[C@H](CCCN=C(N)N)NC(=O)CNC)C(C)C)[C@@H](C)CC)CSC1(C)C)C(=O)O	
9		CC[C@H](C)[C@H](NC(=O)[C@@H]1CCCN1C(=O)[C@H](Cc1c[nH]cn1)NC(=O)[C@H]1N(C(=O)[C@H](Cc2ccc(O)cc2)NC(=O)[C@@H](NC(=O)[C@H](CCCN=C(N)N)NC(=O)CNC)C(C)C)CSC1(C)C)C(=O)O	
	0%	CC[C@H](C)[C@H](NC(=O)[C@@H]1CCCN1C(=O)[C@H](Cc1c[nH]cn1)NC(=O)[C@@H](NC(=O)[C@H](Cc1ccc(O)cc1)NC(=O)[C@@H](NC(=O)[C@H](CCCN=C(N)N)NC(=O)CNC)C(C)C)[C@@H](C)CC)C(=O)O	10
	0%	CC[C@H](C)[C@H](NC(=O)[C@@H]1CCCN1C(=O)[C@H](Cc1c[nH]cn1)NC(=O)[C@@H]1N(C(=O)[C@H](Cc2ccc(O)cc2)NC(=O)[C@@H](NC(=O)[C@H](CCCN=C(N)N)NC(=O)CNC)C(C)C)CSC1(C)C)C(=O)O	25
	4%	CC[C@H](C)[C@H](NC(=O)[C@@H]1N(C(=O)[C@H](Cc2c[nH]cn2)NC(=O)[C@@H](NC(=O)[C@H](Cc2ccc(O)cc2)NC(=O)[C@@H](NC(=O)[C@H](CCCN=C(N)N)NC(=O)CNC)C(C)C)[C@@H](C)CC)CSC1(C)C)C(=O)O	250
	0%	CC[C@H](C)[C@H](NC(=O)[C@H]1CSCN1C(=O)[C@H](Cc1c[nH]cn1)NC(=O)[C@@H](NC(=O)[C@H](Cc1ccc(O)cc1)NC(=O)[C@@H](NC(=O)[C@H](CCCN=C(N)N)NC(=O)CNC)C(C)C)[C@@H](C)CC)C(=O)O	
6.7		CC[C@H](C)[C@H](NC(=O)[C@H]1C[S+]([O-])CN1C(=O)[C@H](Cc1c[nH]cn1)NC(=O)[C@@H](NC(=O)[C@H](Cc1ccc(O)cc1)NC(=O)[C@@H](NC(=O)[C@H](CCCN=C(N)N)NC(=O)CNC)C(C)C)[C@@H](C)CC)C(=O)O (stereo partly specified) (H-[Sar]RVYIH[X2]I-OH)	
